SENP8 block-1 – inhibitors of human SENP8 protease. purified SENP8, Z-RLRGG-aminoluciferin cleavage, luminescence. Q96LD8. inhibition, % at 10 µM. 330,000 compounds, 1.2% hits. AID 2540; in the data active = inhibition above about 50%
Target sequence (Q96LD8 whole entry, looked up): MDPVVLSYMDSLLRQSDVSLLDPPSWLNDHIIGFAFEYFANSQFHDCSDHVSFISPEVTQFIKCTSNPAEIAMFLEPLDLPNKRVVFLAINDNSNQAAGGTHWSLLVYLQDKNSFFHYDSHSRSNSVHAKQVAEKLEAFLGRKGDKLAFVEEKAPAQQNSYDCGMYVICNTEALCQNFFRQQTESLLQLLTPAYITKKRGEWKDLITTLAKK
SENP1 inh – SENP1 (human) catalytic domain inhibition | Q9P0U3 | recombinant SENP1 catalytic domain, CyPet-SUMO1-YPet FRET cleavage | inhibition, % at 10 µM | 360,000 compounds, 0.21% hits | AID 624204;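 active = inhibition at least 30% at 10 µM, raw YFP signal under a set limit, fluorescence ratio 0.5 to 1.5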;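 note: 0% = enzyme with DMSO and 100% = no enzyme wells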
Target sequence (Q9P0U3 419-644 limits assumed): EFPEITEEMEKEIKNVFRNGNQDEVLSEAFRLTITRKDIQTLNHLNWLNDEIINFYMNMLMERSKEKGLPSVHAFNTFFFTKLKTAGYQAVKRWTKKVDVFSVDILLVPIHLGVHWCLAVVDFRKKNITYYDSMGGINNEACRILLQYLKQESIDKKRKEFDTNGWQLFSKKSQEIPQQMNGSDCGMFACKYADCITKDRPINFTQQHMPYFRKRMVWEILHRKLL
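Compound: 10 µM single point, 0.5% DMSO; Test system: hSENP1 catalytic domain, recombinant; Timing: 50 min reaction at room temperature; Technique: FRET, CFP and YFP emission; Control set: no-enzyme wells low, DMSO-plus-enzyme wells high control.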
SENP6 inh – blocks the human protease SENP6; Q9GZR1; Recombinant SENP6 catalytic domain, aminoluciferin luminescence; inhibition, % at 10 µM; 330,000 compounds, 1.8% hits; AID 2599;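 active = inhibition above about 50% at the single tested dose, limit read from the data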;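 note: plate controls were DMSO wells with enzyme for no effect and DMSO wells lacking enzyme for full effect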
HSP90 inh – HSP90 refolding inhibition in rabbit reticulocyte lysate. luciferase refolding luminescence, 3 h. inhibition, % at 5.6 µM. 290,000 compounds, 0.91% hits. AID 1789;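 active = inhibition above the screen-wide mean plus 3 SD, computed separately per campaign, cut at about 16% in these data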;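 note: 0% = DMSO wells and 100% = 60 µM geldanamycin wells; inhibitors lower the luminescence because luciferase stays unfolded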
SENP8 block-2 – blocks human SENP8 cleavage of Nedd8 substrate | recombinant SENP8, Nedd8 substrate fluorescence | inhibition, % at 20 µM | 360,000 compounds, 0.64% hits | AID 602440; in the data active = inhibition mostly above about 40%, no sharp cut-off; inactive = mostly below about 27%
SENP7 inh – blocks the human protease SENP7 | inhibition, % at 5 µM | Q9BQF6 | recombinant SENP7, Z-RLRGG-aminoluciferin luminescence, 40 min | 330,000 compounds, 1.5% hits | AID 434973;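 active = inhibition above about 50% at the single test dose, limit read from the data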;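 note: plate controls were DMSO with enzyme for no effect and no enzyme buffer wells for full effect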
SENP8 conf – confirmation of human SENP8 protease inhibitors; shares compounds with SENP7 inh; Recombinant SENP8, Z-RLRGG-aminoluciferin luminescence, 60 min; inhibition, % at 12.5 µM; 6,200 compounds, 40% hits; AID 488912;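 active = mean inhibition across replicates above about 50%, limit read from the data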
SENP6 confirm – confirmation of human SENP6 protease inhibitors; AID 488915; inhibition, % at 12.5 µM; recombinant SENP6, Z-RLRGG-aminoluciferin luminescence; 6,200 compounds, 58% hits; shares compounds with SENP7 inh
SENP7 conf – human SENP7 inhibition, confirmed | shares compounds with SENP7 inh | recombinant SENP7, Z-RLRGG-aminoluciferin luminescence, 40 min | inhibition, % at 12.5 µM | 6,200 compounds, 69% hits | AID 488917
Casp3 SENP sel – inhibits human caspase-3 in SENP selectivity test; shares compounds with SENP7 inh; 6,200 compounds, 60% hits; purified caspase-3, Z-DEVD-aminoluciferin luminescence, 60 min; inhibition, % at 12.5 µM; AID 488918;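 active = mean inhibition above about 50%, limit read from the data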;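 note: plate controls were enzyme with DMSO for no effect and wells without caspase-3 for full effect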
Target sequence (P42574 28-227 limits assumed): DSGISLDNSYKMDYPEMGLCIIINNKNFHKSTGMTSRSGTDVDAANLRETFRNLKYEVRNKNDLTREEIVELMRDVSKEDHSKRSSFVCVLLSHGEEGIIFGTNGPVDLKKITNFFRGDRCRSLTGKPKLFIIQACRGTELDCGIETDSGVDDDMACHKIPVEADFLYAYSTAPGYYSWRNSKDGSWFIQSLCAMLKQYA
Luc interf – luminescence interference (SENP counter-screen) | AID 488919 | shares compounds with SENP7 inh | 6,200 compounds, 39% hits | inhibition, % at 12.5 µM | Pre-incubated SENP8/Z-RLRGG-aminoluciferin, luciferase luminescence interference;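 active = mean inhibition above about 50% when retested at one dose, limit read from the data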;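 note: plate controls were DMSO wells with completed reaction for no effect and substrate without enzyme for full effect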
Starred values were filed as active, the others as inactive; i = inactive; / = not tested or not shown. In the library only some 2.9% were active in any assay of this set; here they are far more common.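 Rule for the calls, unless noted: active = mean inhibition above about 50% in the one-dose retest (limit read from the data); inactive = the rest.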

SMILES	SENP8 block-1	SENP1 inh	SENP6 inh	HSP90 inh	SENP8 block-2	SENP7 inh	SENP8 conf	SENP6 confirm	SENP7 conf	Casp3 SENP sel	Luc interf
COc1ccc(C)cc1NC(=O)Nc1cccc(C(=O)O)c1	-11	5	-30	2	-8	-3	/	/	/	/	/
FC(F)Oc1ccc(C2N=C(c3ccccc3)NO2)cc1 (centres undefined)	54*	-2	62*	9	-20	2	17	28	24	18	14
c1ccc(-c2ncc3c(ccc4ccccc43)n2)cc1	41	2	68*	-1	3	90*	17	17	28	20	6
CCC(C(=O)OCC(=O)N1C(C)CCCC1C)c1ccccc1 (centres undefined)	1	1	13	0	17	3	/	/	/	/	/
COc1ccc(CN(C2CCCC2)S(=O)(=O)c2ccc(-n3cnnn3)cc2)cc1OC	-7	3	-17	-3	26	-3	/	/	/	/	/
Cc1occc1C(=O)N/N=C/c1ccc(Br)s1	81*	1	88*	1	2	88*	-8	78*	95*	89*	53*
O=C(Nc1ccc2c(c1)CCC2)c1cnccn1	35	0	52*	-6	6	47	55*	52*	83*	77*	29
Nc1ccc(Oc2ccc3c(c2)C(=O)N(CC2CCCO2)C3=O)cc1 (centres undefined)	-5	0	-25	1	11	0	/	/	/	/	/
CCC(C)NC(=O)c1ccc(N2CC3CC(C2)c2cccc(=O)n2C3)c(NC(=O)c2ccc(Br)o2)c1 (centres undefined)	6	-1	-2	-3	16	-2	/	/	/	/	/
COc1cc(CN2CCC(C(=O)NCC(C)(C)CN(C)C)CC2)ccc1OCc1ccccc1	14	0	15	2	24	-2	/	/	/	/	/
c1ccc(-c2noc(C3CCC3)n2)nc1	-5	-4	-19	-2	18	-5	/	/	/	/	/
Cc1cc(C(=O)N/N=C2\CC(=O)c3ccccc32)c(C)n1-c1ccccc1	54*	7	29	9	37	10	3	18	20	16	1
Cc1cc(=O)[nH]c(N/N=C/c2ccccc2Cl)n1	-6	-1	-14	-3	-26	4	/	/	/	/	/
CNC(C)C#Cc1ccc2oc3cccc(OC)c3c(=O)c2c1 (centres undefined)	-6	0	12	4	i	0	/	/	/	/	/
Cc1ccc(C(=O)CC2SC(N)=NC2=O)cc1 (centres undefined)	3	-2	2	3	-23	77*	-7	-2	3	1	-7
O=C(O)CN1C(=O)/C(=C\c2cccc(OCc3ccccc3)c2)SC1=S	-31	1	-12	2	16	4	/	/	/	/	/
COc1cccc(COC(=O)c2ccc3c(c2)NC(=O)C(C)S3)c1OC (centres undefined)	6	-2	-16	/	0	3	/	/	/	/	/
CCCOc1ccc(CSc2nc3ccccc3[nH]2)cc1	88*	2	91*	-2	16	95*	92*	97*	102*	88*	58*
CN(C)c1nn(C(=O)Nc2ccc(Cl)cc2Cl)cc1-c1ccccc1	3	2	4	-1	8	101*	-13	-8	-3	0	-8
CCC(C)(C)C1CCC2(CC1)NC(=O)N(CC(=O)NCCc1ccc(OC)c(OC)c1)C2=O (centres undefined)	-8	-4	7	/	10	10	/	/	/	/	/
CC(=O)NCCNC(=O)C1(C)Cc2c(-c3ccc(NC(C)=O)cc3)ccnc2O1 (centres undefined)	/	1	/	/	6	/	/	/	/	/	/
COC(=O)c1cc2c(-c3ccccc3)cc3ccccn3c-2c1C(=O)OC	-12	-56	-3	0	-113	-9	/	/	/	/	/
COc1ccc(C(CCN(Cc2ccc(OC)c(OC)c2)C(C)=O)C(C)C)cc1 (centres undefined)	-8	0	2	2	10	-1	/	/	/	/	/
COc1ccc(CC(=O)OCC(=O)NC2CCCC(C)C2C)cc1 (centres undefined)	7	3	2	/	5	-2	/	/	/	/	/
O=C(NC1CCCC1)c1nc(-c2ccco2)oc1-c1ccccc1	/	1	/	/	-424	/	/	/	/	/	/
SMILES	SENP8 block-1	SENP1 inh	SENP6 inh	HSP90 inh	SENP8 block-2	SENP7 inh	SENP8 conf	SENP6 confirm	SENP7 conf	Casp3 SENP sel	Luc interf
CCSc1nnc(NC(=O)c2ccco2)s1	-7	0	-8	1	-19	0	/	/	/	/	/
Cc1cc(C)n(-c2ccc(C(=O)Nc3nc4ccccc4s3)cc2)n1	-8	4	22	-5	-300	29	/	/	/	/	/
CCc1ccc(-c2nc(-c3ccncc3)no2)cc1	80*	-1	87*	0	26	90*	84*	88*	97*	80*	67*
O=C(CSc1ncccc1-c1nc2ccccc2[nH]1)N1CCc2ccccc21	-11	-5	0	11	-179	55*	4	-2	16	11	6
N/C(=N\OC(=O)C1CCCCC1)c1cccc(Br)c1	27	1	69*	-2	11	48	45	46	80*	69*	51*
O=C(NCCSc1ccccc1)c1ccc(Br)cc1	27	1	68*	1	15	47	52*	49	76*	45	15
O=c1c(-c2ccc(Br)cc2)coc2c(CN3CCOCC3)c(O)ccc12	0	-1	13	1	-396	30	/	/	/	/	/
COc1ccccc1NC(=O)Cc1cccc2ccccc12	2	0	-35	1	6	12	/	/	/	/	/
O=C(CCCN1C(=O)/C(=C\c2ccccc2)SC1=S)Nc1cccc(C(=O)O)c1	38	2	63*	-1	24	0	43	48	37	24	6
COc1cc(C(=O)O/N=C(\N)c2ccccn2)cc(OC)c1OC	7	2	-3	-2	4	2	/	/	/	/	/
C[C@H](NS(=O)(=O)c1ccc(Cl)cc1)C(=O)OCC(=O)NCCc1ccc(S(N)(=O)=O)cc1	/	0	/	/	2	/	/	/	/	/	/
C=C1CCc2c([nH]c3ccc(OCC(C)C)cc23)C1=O	8	-15	95*	-1	-279	-2	12	4	7	4	3
COc1cccc(C(=O)Nc2ccc(C3CC3(Cl)Cl)cc2)c1 (centres undefined)	92*	1	85*	-2	12	94*	96*	97*	103*	92*	40

Source: PubChem (several laboratories)
